Assay outcomes: PubChem BioAssay, several laboratories
Only some compounds are listed: those with a hit (about 2.3% of all), similar ones and a draw of the others.
PTK2B oligo ant = antagonists of Pyk2 self-association, primary screen, Q293 cells, FERM NanoBiT luminescence, HTS; z-score (the deposit names both 25 µM and 10 µM); hits give low values; AID 1347419, 2020; 99,000 tested, 0.83% active; Protein-tyrosine kinase 2-beta (Homo sapiens), Q14289;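 active = Z-score of -3 or lower, scaled per plate to the spread of control and sample wells; inactive = z-score above -3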;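 note: negative z-score means lost luminescence so less FERM oligomerization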
Target sequence (Q14289 whole entry, looked up): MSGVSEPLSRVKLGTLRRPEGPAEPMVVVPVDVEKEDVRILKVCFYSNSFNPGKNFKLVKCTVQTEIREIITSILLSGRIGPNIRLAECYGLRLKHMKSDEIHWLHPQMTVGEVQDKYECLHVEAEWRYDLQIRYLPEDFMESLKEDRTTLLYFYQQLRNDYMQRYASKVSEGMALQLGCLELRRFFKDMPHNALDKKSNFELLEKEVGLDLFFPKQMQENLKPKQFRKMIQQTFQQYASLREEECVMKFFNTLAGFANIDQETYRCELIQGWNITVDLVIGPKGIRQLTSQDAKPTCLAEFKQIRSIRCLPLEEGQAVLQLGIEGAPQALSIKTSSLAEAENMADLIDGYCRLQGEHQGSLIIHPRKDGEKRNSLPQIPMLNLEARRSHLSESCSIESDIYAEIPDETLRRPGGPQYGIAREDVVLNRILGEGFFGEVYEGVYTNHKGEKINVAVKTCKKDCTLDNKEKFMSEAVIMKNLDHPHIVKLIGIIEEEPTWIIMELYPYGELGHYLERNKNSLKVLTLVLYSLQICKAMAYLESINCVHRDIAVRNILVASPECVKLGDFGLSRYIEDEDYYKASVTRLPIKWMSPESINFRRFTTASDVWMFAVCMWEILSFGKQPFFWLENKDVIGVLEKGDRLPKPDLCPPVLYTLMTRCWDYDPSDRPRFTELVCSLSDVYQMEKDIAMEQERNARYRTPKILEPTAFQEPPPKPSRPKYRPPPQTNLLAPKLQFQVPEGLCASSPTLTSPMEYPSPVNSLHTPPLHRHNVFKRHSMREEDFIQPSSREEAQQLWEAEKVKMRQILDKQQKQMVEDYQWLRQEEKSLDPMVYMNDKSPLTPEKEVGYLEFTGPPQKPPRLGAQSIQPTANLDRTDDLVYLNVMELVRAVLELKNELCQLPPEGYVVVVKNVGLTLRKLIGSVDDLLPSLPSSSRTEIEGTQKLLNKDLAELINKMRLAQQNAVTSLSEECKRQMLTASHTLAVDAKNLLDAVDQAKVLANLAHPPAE
CD11b adhes enh = enhancers of CD11b/CD18 adhesion to fibrinogen, primary screen, K562 cells, luminescence | Integrin beta-2 (Homo sapiens) + Integrin alpha-M (Homo sapiens), P05107+P11215 | ATPlite luminescence | activation, % at 10 µM | 93,000 tested, 0.07% active | AID 1499, 2009;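 active = 10 µM primary screen giving 50% or more activity, confirmed by 40% or more on retest at that dose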
tolC growth inh = growth inhibitors of E. coli tolC mutant, primary screen, strain BW25113 ΔtolC::kan, 384-well | OD615 | growth inhibition, % at 10 µM (by protocol) | 65,000 tested, 2.2% active | AID 573, 2007;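 active = growth inhibition at or above a cutoff equal to the mean over every tested compound plus 3 SD, cut at about 60% in these data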;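 note: growth measured after 20 h incubation at 37 °C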
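test system = E. coli BW25113 ΔtolC::kan bacteria | medium = LB with kanamycin 50 µg/mL | signal = OD at 615 nm | schedule = 37 °C, 20 h exposure | evaluation = % inhibition of E. coli growth | compound dosing = one dose of 10 µM final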
Ecoli WT expand = growth inhibitors of wild-type E. coli, primary screen, strain BW25113, expanded library, OD600. AID 710, 2007. 98,000 tested, 0.15% active. growth inhibition, % at 100 µM. OD600 absorbance;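 active = growth inhibition above about 50% at one test dose, limit read from the data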;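 note: growth measured after 20 h incubation at 37 °C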
Mac1 fbg inh = inhibitors of CD11b/CD18 adhesion to fibrinogen, primary screen, K562 cells, luminescence; 93,000 tested, 0.54% active; ATPlite luminescence; Mn2+ added to activate the integrin; Integrin beta-2 (Homo sapiens) + Integrin alpha-M (Homo sapiens), P05107+P11215; inhibition, % at 10 µM;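 active = primary inhibition of 50% or more at 10 µM, then 40% or more on retest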
* marks the source's active call; other numbers are inactive results; . = no result given.

SMILES	PTK2B oligo ant	CD11b adhes enh	tolC growth inh	Ecoli WT expand	Mac1 fbg inh
CCOC(=O)c1ccccc1NC(=O)c1ccc(F)cc1	0.95	0	.	2	-12
Nc1nc(CN2CCN(c3cccc(Cl)c3)CC2)nc(N2CCCc3ccccc32)n1	3.1	24	100*	-6	-8
CCSc1nnc(CNC(=O)C23CC4CC(CC(C4)C2)C3)n1C1CCCCC1	.	-4	.	.	12
FC(F)(F)c1nc(-c2ccncc2)ncc1-c1nnnn1-c1ccccc1	0.52	2	.	3	8
COC(=O)c1[nH]c2cccc(OC)c2c1NC(=O)CN1CC2(C)CC1CC(C)(C)C2 (stereo unspecified)	0.83	3	62*	-4	-53
c1ccc(-c2cnc(SCCN3CCOCC3)n2CC2CCCO2)cc1 (stereo unspecified)	0.8	.	.	.	.
Cc1ccc(Cn2c(CN(C)Cc3ccccc3)nc3c2c(=O)n(C)c(=O)n3C)cc1	0.17	3	50	-5	1
CCC(=O)OC1=C2C(=Nc3c(c(=O)n(C)c(=O)n3C)C2c2ccccc2)c2ccccc21 (stereo unspecified)	.	.	12	.	.
COc1cc(SC)ccc1C(=O)Nc1ccc2c(c1)CCN2S(C)(=O)=O	-0.22	0	-5	-5	11
Clc1cccc(/C(Cc2nc3ccccc3[nH]2)=N\Nc2ccccc2)c1	.	-2	.	.	69
CCCN(C(=O)c1cccs1)c1nnc(-c2ccncc2)s1	-1.6	-2	13	5	3
CC(=O)N1CCc2cc(S(=O)(=O)NC(CC(C)C)C(=O)N3CCn4c3nc3ccccc34)ccc21 (stereo unspecified)	-3.7*	2	9	-1	-24
O=C(Nc1nnc(C(F)(F)F)s1)C1COc2ccccc2O1 (stereo unspecified)	-0.89	-5	.	10	84*
CCCn1c(SCC(=O)Nc2ccccc2N2CCCCC2)nc2c1c(=O)n(C)c(=O)n2C	-0.59	7	65*	-12	17
COc1cc(-c2nnc(SCc3ccccc3Cl)o2)cc(OC)c1OC	-0.87	5	77*	-1	1
CCOC(=O)c1c(OCC)[nH]c2ccc(O)cc12	-0.05	-2	.	7	0
OCCN1CCN(Cc2cc(Cl)c3cccnc3c2O)CC1	0.04	-1	.	21	-2
COc1cc(CNCc2ccncc2)cc(Br)c1OCc1ccccc1F	0.43	-7	.	13	62*
CCCn1nc([N+](=O)[O-])c(C(C#N)c2nc3ccccc3s2)c(Cl)c1=O (stereo unspecified)	-3.2*	-8	.	-4	95*
COc1ccc(NS(=O)(=O)c2ccc3oc4ccccc4c3c2)cn1	-0.14	-9	100*	-4	76
CC(C)Cn1c(N)c(C(=O)COC(=O)CC23CC4CC(CC(C4)C2)C3)c(=O)n(C)c1=O	-0.74	-9	.	-12	93
COc1ccc(OC)c(CCNC(=O)Cn2sc3nc(C)cc(C)c3c2=O)c1	.	-7	-9	5	52*
CC(NC(=O)C1CCCN(S(=O)(=O)c2cnc[nH]2)C1)c1ccccc1 (stereo unspecified)	.	-3	-26	2	-5
O=S(=O)(Nc1nc2ccccc2nc1Cl)c1ccccc1	.	0	.	.	-4
CCOC(=O)N1CCN(C(=O)C2CCCN(Cc3nc(-c4ccc(Cl)cc4)oc3C)C2)CC1 (stereo unspecified)	.	-6	7	3	70*
SMILES	PTK2B oligo ant	CD11b adhes enh	tolC growth inh	Ecoli WT expand	Mac1 fbg inh
CCSc1nnc(NC(=O)c2ccccn2)s1	-1.1	0	100*	63*	-18
CCCCNC(=S)N(Cc1c(C)noc1C)c1ccccc1	.	9	.	.	5
CSc1ncc(Cl)c(C(=O)C(C#N)c2nc3c(C)cc(C)cc3c(=O)[nH]2)n1 (stereo unspecified)	-3*	.	96*	-11	.
O=C(CN1CCN(Cc2ccccc2)CC1)c1c[nH]c2ccccc12	0.53	4	-9	15	0
Cc1ccc(-c2csc3ncnc(Sc4nnc(CN5CCCCCC5=O)o4)c23)cc1	-2.9	17	61*	5	-10
CCOC(=O)CSC1=C(C#N)C(c2ccco2)C(C(=O)Nc2cccc(C(F)(F)F)c2)=C(C)N1 (stereo unspecified)	0.87	13	61*	-10	-4
CCOC(=O)C1=C(c2ccccc2)NC(SCC(=O)Nc2cccc(C)c2)=C(C#N)C1c1ccco1 (stereo unspecified)	-4*	6	28	-16	4
Cc1ccc2nc(N3CCN(S(=O)(=O)c4ccc(C)c(Cl)c4)CC3)c(C#N)cc2c1	-0.63	-2	.	-16	0
